Sampled rows, rich in hits. Any-hit rate of the full collection: about 1.9%.
ASAP1 GAP inh: blocks human ASAP1-stimulated Arf1 GTP hydrolysis; Q9ULH1; GDP FP detection; inhibition, % at 16.5 µM; 0.19% of 360,000 active; in the data active = inhibition above about 25%;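 also: 0% = vehicle with enzyme and substrate and 100% = no enzyme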
FGF22 binding: FGF22 (human) thermal shift binding; recombinant FGF22 thermal shift, SYPRO orange fluorescence; percent of sucrose octasulfate shift, DMSO zero; Q9HCT0; activity (Tm shift, normalised), % at 9.99 µM; 1.5% of 340,000 active; AID 651658;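 active = mean Tm shift, scaled 0 neutral to 100 positive control, at about 1.3% or above, every replicate too, limit read from the data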
ARFGAP1 inh: inhibitors of rat ARFGAP1. Arfgap1-stimulated ARF1 GTP hydrolysis, GDP FP detection. inhibition, % at 16.5 µM. Q62848. 0.26% of 360,000 active;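 active = inhibition above a per-plate limit, mean inhibition of low control wells plus 3 SD, cut at about 25% in these data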;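 also: 0% = DMSO wells with enzyme and 100% = wells lacking Arfgap1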
Target sequence (Q62848 1-136 limits assumed): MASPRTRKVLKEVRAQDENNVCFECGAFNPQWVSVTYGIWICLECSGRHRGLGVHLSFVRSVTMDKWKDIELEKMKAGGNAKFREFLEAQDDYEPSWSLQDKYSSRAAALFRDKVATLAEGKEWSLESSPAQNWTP
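Material: rat Arfgap1 GAP domain (His6, aa 1-136), purified enzyme. Also added: human ARF1(Δ1-17)-GTP substrate. Compound dosing: 16.5 µM single point, 1.26% DMSO. Timing: enzyme reaction 120 min at 25 °C after 20 min preincubation. Signal: GDP detection by fluorescence polarization. Read-out basis: percent inhibition of GAP-stimulated GDP formation, scaled between DMSO and no-Arfgap1 medians.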
Efflux pump mplx: antifungal efflux pump inhibition, Nile Red retention; S. cerevisiae Candida pump triplex; inhibition, % at 10 µM; 0.44% of 330,000 active;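 active = plate passing quality check with inhibition over a set limit, or well fluorescence over plate mean plus 4 SD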;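 also: Nile Red retained in pooled yeast measured as flow cytometry median fluorescence; 0% = buffer negative control and 100% = Enniatin B positive control; higher means more Nile Red kept so more efflux inhibition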
Rtt109 Vps75: blocks Candida albicans Rtt109/Vps75 acetyltransferase activity; purified Rtt109/Vps75, ThioGlo CoA-SH fluorescence, 4 h; 0.16% of 330,000 active; inhibition, % at 34.9 µM; AID 540336;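 active = inhibition of at least 50% in every replicate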
Target sequence (Q5AAJ8 whole entry, looked up): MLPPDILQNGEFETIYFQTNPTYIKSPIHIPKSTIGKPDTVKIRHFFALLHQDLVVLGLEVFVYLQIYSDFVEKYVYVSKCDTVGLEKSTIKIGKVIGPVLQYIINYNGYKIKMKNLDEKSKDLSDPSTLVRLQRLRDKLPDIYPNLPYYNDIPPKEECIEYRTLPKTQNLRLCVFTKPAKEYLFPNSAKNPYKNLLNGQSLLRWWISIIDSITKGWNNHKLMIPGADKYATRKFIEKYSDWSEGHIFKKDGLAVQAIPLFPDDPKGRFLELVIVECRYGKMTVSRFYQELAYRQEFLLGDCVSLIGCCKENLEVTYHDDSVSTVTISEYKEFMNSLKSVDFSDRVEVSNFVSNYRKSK
The depositor's hits bear a star; · = no result given.

SMILES | ASAP1 GAP inh | FGF22 binding | ARFGAP1 inh | Efflux pump mplx | Rtt109 Vps75
O=C(CCCc1ccccc1)Nc1ccccc1C(F)(F)F | 9.7 | -0.2 | -15.5 | 0.3 | 1.0
O=C(CNC(=O)OCc1ccccc1)NC1CCCCCCC1 | 8.9 | · | 1.8 | 0.8 | 1.2
O=C(Cc1ccccc1)N1CCN=C1SCc1cccc([N+](=O)[O-])c1 | -2.2 | 43.0* | -9.6 | 0.2 | 8.5
CCCC1=[N+](CC(C)=O)CCn2c(C)ccc21 | 13.6 | 43.2* | -7.6 | 0.0 | -5.0
COc1cc(NC(=O)c2cccc([N+](=O)[O-])c2)ccc1NC(=O)c1ccco1 | -4.8 | 44.0* | -2.0 | -0.4 | 4.7
COc1ccc(CNC(=O)C2CC(=O)N(C3CCCCC3)C2)cc1 (configuration not stated) | -1.8 | -0.1 | -3.9 | 0.2 | -3.4
C[C@@H]1CN([C@H](C)CO)S(=O)(=O)c2ccc(-c3ccncc3)cc2O[C@H]1CN(C)C(=O)Nc1ccc(C(F)(F)F)cc1 | · | -0.1 | · | · | ·
O=C(O)CSc1ccc2ccccc2n1 | -3.5 | · | -1.3 | 0.0 | 8.8
CC(=O)Nc1ccc(OCCCN2CCC(C(O)(c3ccccc3)c3ccccc3)CC2)cc1 | -7.1 | -0.4 | -1.2 | · | ·
Cc1noc2ncnc(Oc3ccccc3Cl)c12 | 4.1 | 42.9* | 2.3 | 0.0 | -5.6
CC(=O)c1cnc2scnn2c1=O | -5.3 | 43.5* | 4.9 | 0.0 | 11.0
CCN(C(=O)CSc1nnc(-c2c[nH]c3ccccc23)o1)C1CCS(=O)(=O)C1 (configuration not stated) | -0.9 | 43.2* | -4.4 | -0.1 | 7.9
Cc1ccc(S(=O)(=O)N2C[C@H]3C(=O)C[C@@H](c4ccccc4F)N(S(=O)(=O)c4ccc(C)cc4)[C@H]3C[C@H]2c2cccc3ccccc23)cc1 | 11.3 | 43.2* | 8.0 | · | ·
CCCN1C(=O)S/C(=C\c2ccc(N3CCOCC3)o2)C1=O | 3.2 | 43.2* | -9.3 | 0.0 | 16.9
COc1cccc(C=NN2CCCCCC2)c1OC | 0.3 | 0.1 | -1.9 | · | 7.4
CNC(=O)C[C@@H]1CC[C@@H]2[C@H](COc3ccc(NC(=O)c4ccc(F)c(F)c4)cc3C(=O)N2C)O1 | · | -0.1 | · | · | ·
CCOc1ccc(C(=O)N(C)C2CCS(=O)(=O)C2)cc1 (configuration not stated) | 2.6 | · | 2.3 | 0.0 | -10.2
COc1ccccc1CN1C[C@@H]2C[C@@H](c3ccc(Cl)cc3)N3CCC[C@@]23C1=O | -17.1 | 43.0* | -8.8 | -0.1 | -0.3
OC(Cn1cncn1)(c1ccc(F)cc1)c1ccc(Cl)cc1 (configuration not stated) | 10.0 | -0.2 | 4.1 | 0.0 | -1.9
COCCN1Cc2cccc(C(=O)Nc3ccc(-c4nc5ccccc5[nH]4)cc3)c2C1=O | -9.3 | · | -4.4 | -0.1 | 55.3*
O=C(Nc1ccc(F)cc1)c1cn(-c2ccccc2)nc1-c1ccncc1 | 5.3 | · | 2.0 | 0.0 | 19.8
COC(=O)CC1(C(=O)OC)Oc2ccccc2C(=O)N1c1ccc(F)cc1F (configuration not stated) | -7.1 | -0.1 | 12.3 | 0.0 | 57.2*
CCOC(=O)C1CCCN(C(=O)/C=C/c2cc(OC)c(OC)c(OC)c2)C1 (configuration not stated) | -9.3 | 44.4* | 1.4 | 0.0 | 3.7
CN(C(=O)C1CCN(S(=O)(=O)c2ccccc2[N+](=O)[O-])CC1)C1CCCCC1 | 12.9 | 43.8* | 11.1 | 0.4 | 8.0
Cc1cc(C(=O)c2ccccc2)cc(C)c1O | -4.8 | 0.4 | 11.3 | · | -1.4
SMILES | ASAP1 GAP inh | FGF22 binding | ARFGAP1 inh | Efflux pump mplx | Rtt109 Vps75
COCCCNC(=O)C[C@H]1C[C@H](C(=O)N2CCOCC2)[C@@]2(C)c3[nH]c4cc(CCC(=O)N(C)C)ccc4c3CCN2C1=O | 17.2 | 0.3 | 1.0 | -0.3 | 7.3
C=CCOc1ccccc1CN1CCC(CO)(CCOc2ccccc2)CC1 | -5.9 | 43.4* | -6.9 | -0.2 | 18.7
COc1ccc(/C=N/n2c(=S)n(C)c3ccccc32)cc1OC | 22.0 | · | -3.7 | -0.2 | 3.1
CCOc1ccccc1C(=O)NCC(=O)OCc1csc(CC(=O)Nc2ccc(C)cc2)n1 | -16.9 | 0.4 | -0.9 | 0.3 | -10.5
CCOC(=O)C1=C(C)N=c2sc(=Cc3ccc(OCC(=O)O)cc3)c(=O)n2C1c1ccc(Cl)cc1 (configuration not stated) | -10.1 | 0.9 | -37.8 | · | ·
O=C(COc1ccc(S(=O)(=O)NC2CCCC2)cc1)NCC1CCCO1 (configuration not stated) | -3.7 | 43.5* | 7.5 | 0.2 | -11.2
c1ccc(Cn2nc(-c3ccccc3)nc2-c2ccccc2)cc1 | -10.4 | · | -11.8 | 0.0 | -1.0
O=C(CCc1ccccc1)N1N=C(c2ccncc2)CC1(O)C(F)(F)F (configuration not stated) | -1.8 | 42.9 | -12.2 | -0.1 | -7.1
Cn1c(SCC(=O)N2CCCC2=O)nnc1-c1ccccc1F | 1.6 | 43.3* | 0.7 | 0.1 | 5.9
